Measurements collected from several papers.
Each line is one published result; the experiments were not run side by side.
Target: Dual specificity protein kinase TTK (TTK, Homo sapiens, UniProt P33981)
One construct used (P33981 1-857): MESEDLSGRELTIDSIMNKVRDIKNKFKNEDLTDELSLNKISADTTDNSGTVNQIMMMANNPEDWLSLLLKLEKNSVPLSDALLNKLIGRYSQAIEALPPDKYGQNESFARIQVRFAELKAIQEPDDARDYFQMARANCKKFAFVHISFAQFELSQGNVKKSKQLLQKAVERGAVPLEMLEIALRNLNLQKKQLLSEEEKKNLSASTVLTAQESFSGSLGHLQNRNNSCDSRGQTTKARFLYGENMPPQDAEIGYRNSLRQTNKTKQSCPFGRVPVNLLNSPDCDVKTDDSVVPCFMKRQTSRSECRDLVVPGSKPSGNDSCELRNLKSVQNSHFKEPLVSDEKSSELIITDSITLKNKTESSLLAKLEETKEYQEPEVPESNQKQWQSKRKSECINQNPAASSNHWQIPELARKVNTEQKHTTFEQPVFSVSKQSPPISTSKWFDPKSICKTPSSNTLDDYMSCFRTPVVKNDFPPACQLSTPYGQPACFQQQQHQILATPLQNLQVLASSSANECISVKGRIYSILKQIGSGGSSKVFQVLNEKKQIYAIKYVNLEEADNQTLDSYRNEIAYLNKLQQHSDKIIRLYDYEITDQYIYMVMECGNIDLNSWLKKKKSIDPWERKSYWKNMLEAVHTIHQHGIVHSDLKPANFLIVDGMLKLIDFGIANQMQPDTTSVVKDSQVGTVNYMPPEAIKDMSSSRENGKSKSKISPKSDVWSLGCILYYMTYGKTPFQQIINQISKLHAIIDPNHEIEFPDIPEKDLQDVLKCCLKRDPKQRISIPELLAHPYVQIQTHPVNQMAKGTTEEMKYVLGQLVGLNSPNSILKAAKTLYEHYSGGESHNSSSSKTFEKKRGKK

SMILES | read-out | action | technique | concentration | measurement | value
Cn1c2c(c3ccc(Cl)c(Cl)c31)C(C#N)C1(CCNCC1)NC2=O (racemic) | thermal stability |  | DSF | 10 µM | ΔTm | 0.7 °C
CCOCCn1cc(C(=O)Nc2ccc(-n3nc(-c4cccnc4)cc3C(F)(F)F)cn2)ccc1=O | cell-free assay |  | competition with immobilised ligand | 1 µM | remaining binding | 100%
Cc1ccc(NC(=O)c2ccc(CN3CCN(C)CC3)cc2)cc1Nc1nc(-c2cccnc2)cs1 | cell-free assay |  |  | 0.5 µM | remaining signal | 112%
Cc1noc([C@H]2C[C@@H](c3ccc(C(F)(F)F)cc3)CN(C(=O)N3CCS(=O)(=O)C3)C2)n1 | cell-free assay |  | competition with immobilised ligand | 1 µM | remaining binding | 100%
COc1cc(Nc2cnc(C#N)c(O[C@H](C)CN(C)C)n2)ncc1-c1cnn(C)c1 | enzyme activity | inhibitor | radiometric | 1 µM | remaining activity | 81%
FC(F)(F)Oc1cccc(-c2cnc3ccc(-c4ccncc4)nn23)c1 | enzyme activity | inhibitor | radiometric | 1 µM | activity vs control | 70%
O=C1NC(=O)c2cc(Nc3ccc(F)cc3)c(Nc3ccc(F)cc3)cc21 | cell-free assay |  |  | 0.5 µM | remaining signal | 95.4%
FC(F)c1nc2ccccc2n1-c1nc(N2CCOCC2)nc(N2CCOCC2)n1 | enzyme activity | inhibitor |  | 10 µM | remaining activity | 88%
COc1cc(/C=C/C(=O)CC(=O)/C=C/c2ccc(O)c(OC)c2)ccc1O | enzyme activity | inhibitor |  | 1 µM | activity vs control | 51%
O=C(N1CCS(=O)(=O)CC1)N1C[C@H](c2ccc(OC(F)(F)F)cc2)C[C@H](c2nc(C3CC3)no2)C1 | cell-free assay |  | competition with immobilised ligand | 1 µM | remaining binding | 82%
Oc1cccc(-c2nc(N3CCOCC3)c3oc4ncccc4c3n2)c1 | enzyme activity | inhibitor |  | 10 µM | remaining activity | 66%
CN(C(=O)c1ccccc1)c1cc(N(C)c2ccc3c(c2)CCc2ccc(C(=O)NCCN4CCOCC4)cc2C3=O)ccc1F | cell-free assay |  | competition with immobilised ligand | 1 µM | remaining binding | 87%
COc1cc(Cl)c(C(=O)N[C@@H](CN[C@H]2CC[C@@H](N)CC2)Cc2ccc(C#N)cc2)cc1-c1ccc(CN[C@H](C)c2ccc(C)cc2)o1 | enzyme activity | inhibitor |  | 1 µM | remaining activity | 95%
CCCOc1ccc([C@H]2[C@H](C(=O)O)[C@@H](c3ccc4c(c3)OCO4)CN2CC(=O)Nc2c(CC)cccc2CC)cc1 | cell-free assay |  | competition with immobilised ligand | 1 µM | remaining binding | 94%
CC(C)(C)c1nc2c(s1)c1nc(N)ncc1c1ccc(NS(=O)(=O)c3c(F)cccc3F)c(F)c12 | enzyme activity | inhibitor | radiometric | 1 µM | remaining activity | 90%
Nc1ncnc2occ(-c3ccc(NC(=O)Nc4cc(C(F)(F)F)ccc4F)cc3)c12 | cell-free assay |  |  | 20 µM | remaining signal | 4.5%
CCN1CCC2(CC1)NC(=O)c1c(c3ccc(Cl)c(Cl)c3n1C)C2C#N (racemic) | thermal stability |  | DSF | 10 µM | ΔTm | 0.6 °C
N#CCCc1ccc2c(c1)-c1[nH]c3ccc([N+](=O)[O-])cc3c1CC(=O)N2 | cell-free assay |  |  | 0.5 µM | remaining signal | 71.7%
O=C(NS(=O)(=O)c1ccc(NCC2CCOCC2)c([N+](=O)[O-])c1)c1ccc(N2CCN(Cc3ccc(C(F)(F)F)cc3-c3ccc(Cl)cc3)CC2)cc1Oc1cnc2[nH]ccc2c1 | cell-free assay |  | competition with immobilised ligand | 1 µM | remaining binding | 100%
N#CC1c2c([nH]c3c(Cl)c(Cl)ccc23)C(=O)NC12CCCCC2 (racemic) | thermal stability |  | DSF | 10 µM | ΔTm | 0.9 °C
Cc1ccc(C(=O)Nc2ccc(CN3CCN(C)CC3)c(C(F)(F)F)c2)cc1C#Cc1cnc2cccnn12 | enzyme activity |  |  | 23.5 nM | remaining activity | 77%
CCN(CC)CCNC(=O)c1c(C)[nH]c(/C=C2\C(=O)Nc3ccc(F)cc32)c1C | cell-free assay |  |  | 0.5 µM | remaining signal | 68%
